Screening data (PubChem BioAssay)
Sampled rows, rich in hits. Any-hit rate of the full collection: about 5%.
UPR CHOP act: activators of apoptotic arm of unfolded protein response (CHOP) | AID 449763 | activation, % at 10 µM | CHO-CHOP luciferase reporter, UPR activation, luminescence; percent of tunicamycin response over DMSO baseline | hit rate 0.34% among 330,000;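 active means at 10 µM dose, activation of 40% or more, normalized to positive control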;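 further: 100% = tunicamycin at 10 µg/mL and 0% = DMSO alone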
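Evaluation: % reporter activation, DMSO baseline versus tunicamycin full activation; System: CHO-CHOP luciferase reporter cell line; Input: 500 cells/well; Incubation: 6 h compound treatment, 37 °C; Measured by: Steady-Glo luciferase luminescence; Dosing: one dose, 10 µM in 0.5% DMSO; Buffer or medium: F12 medium, 10% FBS; Benchmarks: positive tunicamycin 10 µg/mL, negative DMSO alone.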
Beta cell apopt: blocks beta cell apoptosis; hit rate 0.8% among 300,000; INS-1E cytokine-induced death, ATP luminescence, 48 h; percent of positive-control rescue, neutral wells zero; protection from apoptosis, % (no concentration beside the values);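 active means Every replicate reaches about 75%, or at least half do and their mean reaches it too, limit read from the data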;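 further: 0% = cytokine-treated negative control wells and 100% = positive control rescue; higher means more ATP so stronger rescue from cytokine killing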
T cruzi repl: T. cruzi replication inhibition. inhibition, % (no concentration beside the values). T. cruzi beta-gal in NIH3T3, luminescence, 90 h. hit rate 1.4% among 300,000;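 active means mean inhibition across valid replicates above about 55%, limit read from the data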;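 further: signal also drops with host cell toxicity which is not excluded here; 0% = plate median of DMSO wells and 100% = zero luminescence signal; higher percent means less beta-gal luminescence so fewer parasites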
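System: mouse NIH/3T3 fibroblasts infected with β-gal-expressing T. cruzi Tulahuen C4 / Input: NIH/3T3 cells, 5,000 per well / Buffer or medium: Low-serum DMEM with 2% FBS / Probe or stimulus: 5000 reporter trypomastigotes per well / Schedule: ≥90 h infection period, 3 h prior cell attachment / Measured by: GalScreen luminescence, 60 min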
CSC inhib: cancer stem cell inhibition; cancer stem cell-like cells viability, luminescence; inhibition, % at 7.5 µM; hit rate 1.1% among 300,000; in the data active means inhibition above about 75%; tested in HMLE shEcad cells
XBP1 UPR activ: activators of adaptive arm of unfolded protein response (XBP1) | CHO-XBP1 luciferase reporter, IRE1-XBP1 UPR activation, luminescence; percent of tunicamycin response, DMSO as zero | activation, % at 20 µM | hit rate 0.33% among 330,000;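 active means versus positive control, 20 µM dose yields 30% or more activation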;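 further: 100% = tunicamycin at 10 µg/mL and 0% = DMSO only wells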
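Assay system: IRE1-XBP1 luciferase reporter CHO line. Input: 1000 cells/well. Buffer or medium: F12 with 10% serum. Doses: 20 µM, 1% DMSO. Times: overnight seeding at 37 °C, 6 h compound treatment at 37 °C. Technique: Steady-Glo luciferase glow luminescence, 10 min after reagent addition.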
Mdm2 MdmX PPI: human Mdm2/MdmX binding inhibition | O15151+Q00987 | hit rate 3% among 330,000 | AID 485346 | SaOS-2 split-luciferase Mdm2/MdmX complementation, luminescence | inhibition, % at 8 µM;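 active means inhibition of at least 50% at 8 µM in the primary screen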
Target sequence (O15151 whole entry, looked up): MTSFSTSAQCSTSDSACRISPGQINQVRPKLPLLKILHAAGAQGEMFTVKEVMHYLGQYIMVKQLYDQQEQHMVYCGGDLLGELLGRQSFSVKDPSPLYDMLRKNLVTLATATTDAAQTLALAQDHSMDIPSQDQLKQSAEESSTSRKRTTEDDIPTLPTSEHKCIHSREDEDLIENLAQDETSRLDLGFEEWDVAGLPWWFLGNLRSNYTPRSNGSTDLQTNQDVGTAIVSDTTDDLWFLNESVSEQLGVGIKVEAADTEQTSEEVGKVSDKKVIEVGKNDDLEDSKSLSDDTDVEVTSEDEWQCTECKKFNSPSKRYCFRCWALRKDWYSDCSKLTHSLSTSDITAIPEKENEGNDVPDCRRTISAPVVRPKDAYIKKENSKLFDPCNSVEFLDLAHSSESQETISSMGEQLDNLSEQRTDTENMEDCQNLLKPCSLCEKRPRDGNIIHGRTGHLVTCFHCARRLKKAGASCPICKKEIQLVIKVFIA
Target sequence (Q00987 whole entry, looked up): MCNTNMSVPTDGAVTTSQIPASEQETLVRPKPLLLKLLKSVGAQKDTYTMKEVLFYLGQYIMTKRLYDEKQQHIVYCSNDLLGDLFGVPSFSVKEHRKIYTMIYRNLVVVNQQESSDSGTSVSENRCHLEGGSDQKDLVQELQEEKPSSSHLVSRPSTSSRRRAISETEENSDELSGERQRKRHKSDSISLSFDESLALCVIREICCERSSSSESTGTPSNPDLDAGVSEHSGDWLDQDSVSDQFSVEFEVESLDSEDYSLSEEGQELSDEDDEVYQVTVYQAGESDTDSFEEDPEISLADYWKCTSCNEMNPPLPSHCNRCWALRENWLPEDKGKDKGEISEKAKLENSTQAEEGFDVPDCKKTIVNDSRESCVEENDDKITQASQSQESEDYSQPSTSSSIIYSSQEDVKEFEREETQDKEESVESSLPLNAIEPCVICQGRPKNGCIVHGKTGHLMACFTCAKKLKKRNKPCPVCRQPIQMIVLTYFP
* = called active by the depositor.

Results for Nc1ccc(S(=O)(=O)c2cccc(N)c2)cc1 ?
UPR CHOP act: 0; Beta cell apopt: -4; T cruzi repl: -2; CSC inhib: -4; XBP1 UPR activ: -2; Mdm2 MdmX PPI: 31

How did Cc1cc2nc3c(nc2cc1C)CCCC3 do in these assays?
UPR CHOP act: 3; T cruzi repl: -13; XBP1 UPR activ: -2; Mdm2 MdmX PPI: -26

How did COc1ccc(CN2CCCC(CO)(Cc3cccc(Cl)c3)C2)cc1OC (stereo not drawn) do in these assays?
UPR CHOP act: 0; Beta cell apopt: -1; T cruzi repl: 55*; CSC inhib: 15; XBP1 UPR activ: 1; Mdm2 MdmX PPI: -3

Results for CC1C(=O)C(C)C(c2ccc(Br)cc2)NC1c1ccc(Br)cc1 (stereo not drawn) ?
UPR CHOP act: 1; Beta cell apopt: 8; T cruzi repl: 68*; CSC inhib: 49; XBP1 UPR activ: 1; Mdm2 MdmX PPI: 34

How did COc1cccc(CNC(=O)C2=C(C)C(=O)OC23CCC(C)CC3)c1 (stereo not drawn) do in these assays?
UPR CHOP act: 0; T cruzi repl: -10; CSC inhib: -1; XBP1 UPR activ: 2; Mdm2 MdmX PPI: -14

How did C#CCOCCOCCOCCNc1nc(N2CCN(C(=O)CCCCCCCCCCNC(=O)[C@H]([C@@H](C)CC)n3cc(CCCCN=C(N)N)nn3)CC2)nc(N2CCN(C(=O)CCCCCCCCCCNC(=O)[C@H](CCCN=C(N)N)n3cc(C[C@@H](C)CC)nn3)CC2)n1 do in these assays?
UPR CHOP act: 7; Beta cell apopt: 98*; CSC inhib: 88*; XBP1 UPR activ: 11; Mdm2 MdmX PPI: -23

Results for c1ccc(-c2nc(N3CCN(c4ccccc4)CC3)nc(-n3ccnc3)n2)cc1 ?
UPR CHOP act: 1; T cruzi repl: 60*; CSC inhib: 37; XBP1 UPR activ: 3; Mdm2 MdmX PPI: -12

Results for O=S(=O)(O)c1cccc2c(N=Nc3ccc(O)c4ncccc34)cccc12 ?
Beta cell apopt: 1; T cruzi repl: -5; CSC inhib: -6

What do the screens show for `O=C(NC(=S)NCc1cccnc1)c1cccc2ccccc12`?
UPR CHOP act: -2; Beta cell apopt: -2; T cruzi repl: 63*; CSC inhib: -9; XBP1 UPR activ: 2; Mdm2 MdmX PPI: 10

Results for CCCC12CN3CCN(CC(C3)/C1=N\NC(=O)c1ccc(C(C)(C)C)cc1)C2 ?
UPR CHOP act: 2; Beta cell apopt: 8; T cruzi repl: -11; CSC inhib: -10; XBP1 UPR activ: 0; Mdm2 MdmX PPI: 1

How did c1ccc(CCn2nnnc2C(c2cccnc2)N2CCN(c3nc4ccccc4s3)CC2)cc1 (stereo not drawn) do in these assays?
UPR CHOP act: 0; Beta cell apopt: 7; T cruzi repl: 60*; CSC inhib: 18; XBP1 UPR activ: -3; Mdm2 MdmX PPI: 30

What do the screens show for `CCCCNc1c(-c2ccc(SC(C)CC)c(OC)c2)nc2ccc(C)cn12` (stereo not drawn)?
UPR CHOP act: 9; Beta cell apopt: 53; T cruzi repl: 29; CSC inhib: 123*; XBP1 UPR activ: -1; Mdm2 MdmX PPI: 50

What do the screens show for `CCOC(=O)C1CCCN(Cc2ccc(OCc3ccccc3)cc2)C1` (stereo not drawn)?
UPR CHOP act: 4; Beta cell apopt: -4; T cruzi repl: 62*; CSC inhib: 12; XBP1 UPR activ: 1; Mdm2 MdmX PPI: 20

How did COc1ccc(-n2nc(C(=O)NCC(=O)Nc3ccc(F)cc3)c3ccccc3c2=O)cc1 do in these assays?
UPR CHOP act: -1; Beta cell apopt: 7; T cruzi repl: 0; CSC inhib: 13; XBP1 UPR activ: 1; Mdm2 MdmX PPI: 20

How did CCOC(=O)Cc1csc(NC(=O)Nc2ccc(Cl)cc2)n1 do in these assays?
UPR CHOP act: 4; T cruzi repl: -4; XBP1 UPR activ: 1; Mdm2 MdmX PPI: 9

What do the screens show for `Cc1ccccc1-n1ncc(C(C)NC(=O)c2ccco2)c1C` (stereo not drawn)?
UPR CHOP act: 3; Beta cell apopt: -2; T cruzi repl: -2; CSC inhib: -2; XBP1 UPR activ: 2; Mdm2 MdmX PPI: -15

How did CC(C)OCCCNC(=O)C1CCC(CNS(=O)(=O)c2cccc3nsnc23)CC1 (stereo not drawn) do in these assays?
UPR CHOP act: -2; Beta cell apopt: -2; T cruzi repl: -2; CSC inhib: -2; XBP1 UPR activ: -1; Mdm2 MdmX PPI: -10

How did Cc1ccc(S(=O)(=O)N(C)c2ccc(OCc3cccc(C)c3)cc2)cc1 do in these assays?
UPR CHOP act: -1; Beta cell apopt: -2; T cruzi repl: 9; CSC inhib: 77*; XBP1 UPR activ: -6; Mdm2 MdmX PPI: 34

How did Nc1ccc(N(c2ccccc2)c2ccc(N)cc2)cc1 do in these assays?
UPR CHOP act: 4; T cruzi repl: 58*; CSC inhib: 90*; XBP1 UPR activ: 3; Mdm2 MdmX PPI: 8

How did Cc1ccc2nc3c(c(C(=O)O)c2c1)CCC3 do in these assays?
UPR CHOP act: -1; Beta cell apopt: -6; T cruzi repl: -7; CSC inhib: 7; XBP1 UPR activ: -3; Mdm2 MdmX PPI: -16

Results for Fc1ccc(COc2cccc(CNCc3ccncc3)c2)cc1 ?
UPR CHOP act: -1; Beta cell apopt: 25; T cruzi repl: 60*; CSC inhib: -6; XBP1 UPR activ: -2; Mdm2 MdmX PPI: -7

What do the screens show for `CCOC(=O)COc1ccc2c(c1)C(=O)CC1(CCCCC1)O2`?
UPR CHOP act: 0; Beta cell apopt: -16; T cruzi repl: -3; CSC inhib: -10; XBP1 UPR activ: -2; Mdm2 MdmX PPI: 7

How did COC(=O)c1ccc(OCC(=O)c2ccccc2OC)cc1 do in these assays?
UPR CHOP act: 2; Beta cell apopt: 0; T cruzi repl: 17; CSC inhib: 3; XBP1 UPR activ: 1; Mdm2 MdmX PPI: -24

Results for Cc1cc(C(=O)NCCCN2CCN(c3cc(Cl)ccc3C)CC2)n(-c2ccccc2)n1 ?
UPR CHOP act: -1; Beta cell apopt: 4; T cruzi repl: 17; CSC inhib: 20; XBP1 UPR activ: 2; Mdm2 MdmX PPI: 10

How did Cn1c(=O)[nH]c(=O)c2c1nc(N1CCOCC1)n2CCc1ccccc1 do in these assays?
UPR CHOP act: -2; Beta cell apopt: 0; T cruzi repl: -10; CSC inhib: 7; XBP1 UPR activ: -2; Mdm2 MdmX PPI: 1

How did C/C(=N\NC(=O)c1cc(Cl)ccc1O)c1ccc(Br)s1 do in these assays?
UPR CHOP act: 4; Beta cell apopt: -3; T cruzi repl: -18; CSC inhib: 103*; XBP1 UPR activ: -3; Mdm2 MdmX PPI: -22

Results for COC(=O)c1cccc(NC(=O)/C=C/c2ccc3c(c2)OCO3)c1 ?
UPR CHOP act: 5; Beta cell apopt: -6; T cruzi repl: 10; CSC inhib: -21; XBP1 UPR activ: 0; Mdm2 MdmX PPI: -4
